The values that follow come from ChEMBL document CHEMBL4130355, “Development of a series of novel 4-anlinoquinazoline derivatives possessing quinazoline skeleton: Design, synthesis, EGFR kinase inhibitory efficacy, and evaluation of anticancer activities in vitro” (Eur J Med Chem, 2017).

Bounds are passed on as bounds.

In one assay the test system is DU-145. The experiment in a line: Antiproliferative activity against human DU145 cells after 72 hrs by MTT assay. In kind it is functional, cell-based. Conditions: DU-145, 72 h. For orientation: Tetrazolium dyes change colour on reduction, which living cells bring about.
In the next assay the test system is A549. The experiment in a line: Antiproliferative activity against human A549 cells after 72 hrs by MTT assay. In kind it is functional, cell-based. Conditions: A549, 72 h.
The test system of another assay is MCF7. Put plainly: Antiproliferative activity against human MCF7 cells after 72 hrs by MTT assay. Conditions: MCF7, 72 h. In kind it is functional, cell-based.
The next assay concerns SH-SY5Y. Put plainly: Antiproliferative activity against human SH-SY5Y cells after 72 hrs by MTT assay. The class given is functional, cell-based.
The subject of assay [1] is HepG2. Put plainly: Antiproliferative activity against human HepG2 cells after 72 hrs by MTT assay. In kind it is functional, cell-based. Conditions: HepG2, 72 h.
For assay [2], the system named is HepG2. The experiment in a line: Cytotoxicity against human HepG2 cells at 20 uM after 48 hrs by LDH release assay (reference value: 100%). The class given is functional. The method in brief:
(§1)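 LDH release. HepG2 cells at 1.0 × 10^5/well were incubated 24 h at 37 °C, then treated at 2.5–40 µM for 48 h. Cells lysed with 2% lysate for 1 h gave the full-release (100%) reference; medium-only cells were the low control. LDH in the supernatant was measured per kit. Triplicates, three independent repeats.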

Assay [3] concerns HepG2. The experiment in a line: Cytotoxicity against human HepG2 cells at 2.5 uM after 48 hrs by LDH release assay (reference value: 100%). In kind it is functional. The essentials: as §1
(In general: LDH leaks from cells whose membrane has failed.)

Assay [4] deals with HepG2. Put plainly: Cytotoxicity against human HepG2 cells at 40 uM after 48 hrs by LDH release assay (reference value: 100%). The class given is functional. The essentials:
(§2)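 HepG2 seeded at 1.0 × 10^5 cells/well, grown 24 h at 37 °C in 5% CO2, then dosed for 48 h. LDH in supernatant read on plate reader per kit. Maximal release (100% cytotoxicity) came from lysis with 2% (V/V) lysate for 1 h at 37 °C; medium-only cells served as natural release. Triplicate, three independent runs.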

For assay [5], the system named is HepG2. Put plainly: Cytotoxicity against human HepG2 cells at 10 uM after 48 hrs by LDH release assay (reference value: 100%). In kind it is functional. The method in brief: as §1
The test system of assay [6] is HepG2. Put plainly: Cytotoxicity against human HepG2 cells at 5 uM after 48 hrs by LDH release assay (reference value: 100%). In kind it is functional. The essentials:
as §2

Consider `COc1cc2c(Nc3ccc(C#N)cc3)ncnc2cc1OCCCN(C)Cc1ccccc1`, for which the IC50 in the assay with DU-145, with A549, in the assay with MCF7, with SH-SY5Y and with HepG2 [1] was more than 100 µM in each case.
For the compound `COc1cc2c(Nc3ccc(C#N)cc3)ncnc2cc1OCCCN(CCO)CCO`, the IC50 – broadly, the concentration that inhibits the measured activity by half – with DU-145 was determined as 20.2 µM; in the assay on A549, 26.1 µM; in the assay on MCF7, 36.8 µM; in the assay on SH-SY5Y it was 48.1 µM; in the assay with HepG2 [1], 40.3 µM.
Turning to `COc1cc2c(Nc3ccccc3C#N)ncnc2cc1OCCCN1CCCCC1`, the IC50 was determined as 15.3 µM in the assay with DU-145; 14.7 µM in the assay on A549; 15.2 µM in the assay on MCF7; 13.4 µM in the assay on SH-SY5Y; 14.2 µM in the assay on HepG2 [1].
Turning to `CCN1CCN(CCCOc2cc3ncnc(Nc4ccccc4C#N)c3cc2OC)CC1`, the IC50 with DU-145 worked out at 5.87 µM; in the assay on A549, 6.91 µM; in the assay on MCF7, 9.07 µM; in the assay with SH-SY5Y, 12.6 µM; in the assay on HepG2 [1] it was 2.11 µM.
As for `COc1cc2c(Nc3ccc(C#N)cc3)ncnc2cc1OCCCN1CCCCC1CCO` (stereo not given), the IC50 in the assay with DU-145, in the assay with A549, in the assay on MCF7, in the assay with SH-SY5Y and in the assay with HepG2 [1] was more than 100 µM in each case.
Take `COc1cc2c(Nc3ccccc3C#N)ncnc2cc1OCCCN1CCOCC1`: the IC50 with DU-145 is 68.5 µM; in the assay with A549 it was 46.8 µM; in the assay on MCF7, 98.4 µM; in the assay on SH-SY5Y it was more than 100 µM; with HepG2 [1], 3.68 µM.
Regarding `COc1cc2c(Nc3ccc(C#N)cc3)ncnc2cc1OCCCN1CCC(O)CC1`, the IC50 in the assay with DU-145 is 74.9 µM; with A549, 29.9 µM; with MCF7 it was more than 100 µM; in the assay on SH-SY5Y, more than 100 µM; in the assay with HepG2 [1] it was 67.9 µM.
With `COc1cc2c(Nc3cccc(C#N)c3)ncnc2cc1OCCCN1CCOCC1`, the IC50 in the assay on DU-145 is 77.8 µM; with A549, 65.5 µM; in the assay with MCF7, more than 100 µM; with SH-SY5Y, more than 100 µM; with HepG2 [1] it was 1.89 µM.
In the case of `CCOC(=O)C1CCN(CCCOc2cc3ncnc(Nc4ccc(C#N)cc4)c3cc2OC)CC1`, the 50% inhibitory concentration (IC50) in the assay on DU-145 was 52.3 µM; with A549, 89.9 µM; in the assay on MCF7, 34.9 µM; with SH-SY5Y, 47.2 µM; in the assay on HepG2 [1], 57.7 µM.
`COc1cc2ncnc(Nc3ccc(F)c(Cl)c3)c2cc1OCCCN1CCOCC1` [GEFITINIB]: the Activity in the assay with HepG2 [2] was determined as 45.24%; in the assay with HepG2 [3], 42.08%; with HepG2 [4] it was 47.62%; in the assay on HepG2 [5], 45.36%; in the assay with HepG2 [6] it was 48.69%.
For `CCN1CCN(CCCOc2cc3ncnc(Nc4ccc(C#N)cc4)c3cc2OC)CC1`, the IC50 in the assay with DU-145 was 34.4 µM; in the assay with A549 it was 16 µM; with MCF7, 29.9 µM; in the assay on SH-SY5Y, 5.44 µM; with HepG2 [1], 9.58 µM.
Consider `COc1cc2c(Nc3ccccc3C#N)ncnc2cc1OCCCN1CCN(C)CC1`, for which the IC50 was 19.4 µM in the assay on DU-145; 23.4 µM in the assay on A549; 17.8 µM with MCF7; 32.4 µM in the assay on SH-SY5Y; 26.4 µM in the assay on HepG2 [1].
Consider `CCN1CCN(CCCOc2cc3ncnc(Nc4cccc(C#N)c4)c3cc2OC)CC1`, for which the IC50 in the assay on DU-145 is 18.2 µM; in the assay on A549, 18.7 µM; in the assay with MCF7, 19.9 µM; with SH-SY5Y, 6.27 µM; with HepG2 [1], 13.7 µM.
On the same counts, the results for `COc1cc2c(Nc3ccc(C#N)cc3)ncnc2cc1OCCCN1CCCCC1` are 24.4 µM, 23.5 µM, 35.1 µM, 18.8 µM and 20.7 µM.
On the same counts, the results for `COc1cc2c(Nc3cccc(C#N)c3)ncnc2cc1OCCCN1CCC(C)CC1` are 17.7 µM, 18.7 µM, 24.4 µM, 7.33 µM and 18.2 µM.
Regarding `COc1cc2c(Nc3ccc(C#N)cc3)ncnc2cc1OCCCN(C)C`, the IC50 is 35.2 µM in the assay on DU-145; 60.5 µM with A549; 45 µM with MCF7; 34.9 µM in the assay with SH-SY5Y; more than 100 µM in the assay on HepG2 [1].
On to `COc1cc2c(Nc3cccc(C#N)c3)ncnc2cc1OCCCN1CCN(C)CC1`, for which the IC50 in the assay with DU-145 came out at 12.1 µM; in the assay with A549, 27.7 µM; in the assay with MCF7, 23.1 µM; in the assay with SH-SY5Y, 6.89 µM; with HepG2 [1] it was 18.3 µM.
Turning to `COc1cc2c(Nc3ccc(C#N)cc3)ncnc2cc1OCCCN1CCCC1`, the IC50 with DU-145 worked out at 14.4 µM; in the assay with A549, 21.8 µM; in the assay on MCF7 it was 16.2 µM; in the assay with SH-SY5Y it was 8.08 µM; with HepG2 [1], 20.9 µM.
For `COc1cc2c(Nc3ccc(C#N)cc3)ncnc2cc1OCCCN1CCc2ccccc2C1`, the IC50 in the assay on DU-145, with A549, in the assay with MCF7, in the assay with SH-SY5Y and with HepG2 [1] was more than 100 µM in each case.
In the case of `COc1cc2c(Nc3ccc(C#N)cc3)ncnc2cc1OCCCN1CCC(N2CCCCC2)CC1`, the IC50 with DU-145 was found to be 15.6 µM; in the assay with A549, 30.7 µM; in the assay with MCF7, 19.6 µM; with SH-SY5Y, 9.81 µM; in the assay with HepG2 [1], 8.84 µM.
With `COc1cc2c(Nc3ccc(C#N)cc3)ncnc2cc1OCCCN1CCC(CO)CC1`, the IC50 in the assay with DU-145 is 53.2 µM; with A549, more than 100 µM; with MCF7, 35.1 µM; in the assay with SH-SY5Y, 21.6 µM; in the assay on HepG2 [1], 61.8 µM.
On the same counts, the results for `COc1cc2c(Nc3ccc(C#N)cc3)ncnc2cc1OCCCN1CCC(N(C)C)CC1` are 28.3 µM, 42.4 µM, 31 µM, 24.3 µM and 33.6 µM.
For the compound `COc1cc2c(Nc3cccc(C#N)c3)ncnc2cc1OCCCN1CCCCC1`, the IC50 in the assay with DU-145 worked out at 29.1 µM; in the assay on A549 it was 37 µM; in the assay with MCF7, 44.8 µM; in the assay on SH-SY5Y, 11.2 µM; with HepG2 [1] it was 29.5 µM.
Regarding `COc1cc2c(Nc3ccc(C#N)cc3)ncnc2cc1OCCCN(C)CCO`, the IC50 is 17.4 µM in the assay with DU-145; 29 µM in the assay with A549; 41.4 µM in the assay on MCF7; 83.7 µM in the assay on SH-SY5Y; 45.2 µM in the assay on HepG2 [1].
Taken in the same sequence, the figures for `COc1cc2c(Nc3ccccc3C#N)ncnc2cc1OCCCN1CCCC1` were 18.7 µM, 21.8 µM, 16.2 µM, 28.9 µM and 24.5 µM.
On to `COc1cc2c(Nc3ccc(C#N)cc3)ncnc2cc1OCCCN1CCC(C)CC1`, for which the concentration for half-maximal inhibition (IC50) came to 16.6 µM with DU-145; 32.3 µM in the assay with A549; 43.1 µM in the assay with MCF7; 7.9 µM in the assay on SH-SY5Y; 32.1 µM in the assay with HepG2 [1].
Take `COc1cc2c(Nc3ccc(C#N)cc3)ncnc2cc1OCCCN(CCO)Cc1ccccc1`: the half-inhibitory concentration (IC50) in the assay on DU-145 is more than 100 µM; in the assay with A549, 47.4 µM; in the assay with MCF7 it was more than 100 µM; in the assay on SH-SY5Y it was more than 100 µM; with HepG2 [1], more than 100 µM.
With `COc1cc2c(Nc3cccc(C#N)c3)ncnc2cc1OCCCN1CCCC1`, the IC50 came out at 19.1 µM in the assay on DU-145; 39.9 µM in the assay with A549; 33.9 µM in the assay with MCF7; 10.6 µM with SH-SY5Y; 18.2 µM with HepG2 [1].
Take `COc1cc2c(Nc3ccccc3C#N)ncnc2cc1OCCCN1CCC(C)CC1`: the IC50 was found to be 11.9 µM with DU-145; 22.7 µM with A549; 31.9 µM with MCF7; 29 µM with SH-SY5Y; 4.03 µM with HepG2 [1].
Turning to `CCN(CC)CCCOc1cc2ncnc(Nc3ccc(C#N)cc3)c2cc1OC`, the 50% inhibitory concentration (IC50) is 68.9 µM with DU-145; 50.6 µM with A549; more than 100 µM in the assay on MCF7; more than 100 µM in the assay with SH-SY5Y; 59.4 µM in the assay on HepG2 [1].
On to `COc1cc2c(Nc3ccc(C#N)cc3)ncnc2cc1OCCCN1CCN(C)CC1`, for which the half-maximal inhibitory concentration (IC50) with DU-145 is 46.5 µM; in the assay on A549, 48.8 µM; in the assay on MCF7 it was 71.1 µM; with SH-SY5Y it was 13 µM; in the assay with HepG2 [1], 13.8 µM.
With `COc1cc2c(Nc3ccc(C#N)cc3)ncnc2cc1OCCCN1CCN(c2ccncc2)CC1`, the IC50 in the assay on DU-145 stood at 22.9 µM; with A549, 25.4 µM; with MCF7, 22.9 µM; with SH-SY5Y it was 31.6 µM; in the assay on HepG2 [1] it was 12.6 µM.
As to `COc1cc2c(Nc3ccc(C#N)cc3)ncnc2cc1OCCCN1CCOCC1`, the IC50 in the assay on DU-145 is 98.2 µM; in the assay with A549, 59.4 µM; in the assay on MCF7, more than 100 µM; in the assay on SH-SY5Y, more than 100 µM; with HepG2 [1] it was 0.77 µM.
Consider `COc1cc2c(Nc3ccc(C#N)cc3)ncnc2cc1OCCCN1CCN(CCO)CC1`, for which the IC50 with DU-145 came out at 29.3 µM; in the assay on A549, 9.82 µM; in the assay with MCF7, 25.2 µM; with SH-SY5Y, 36.8 µM; in the assay with HepG2 [1] it was 28.1 µM.
